Experimental data as given in ChEMBL document CHEMBL1132588, “Synthesis, CoMFA analysis, and receptor docking of 3,5-diacyl-2, 4-dialkylpyridine derivatives as selective A3 adenosine receptor antagonists” (J Med Chem, 1999).

Assays:
[1] = target: T1, Adenosine receptor A3 (Homo sapiens, UniProt P0DMS8); assay: (§1) Displacement of specific [125 I]AB-MECA binding at human Adenosine A3 receptor expressed in HEK cells; format: cell-based, HEK293
T1 sequence (P0DMS8 whole entry): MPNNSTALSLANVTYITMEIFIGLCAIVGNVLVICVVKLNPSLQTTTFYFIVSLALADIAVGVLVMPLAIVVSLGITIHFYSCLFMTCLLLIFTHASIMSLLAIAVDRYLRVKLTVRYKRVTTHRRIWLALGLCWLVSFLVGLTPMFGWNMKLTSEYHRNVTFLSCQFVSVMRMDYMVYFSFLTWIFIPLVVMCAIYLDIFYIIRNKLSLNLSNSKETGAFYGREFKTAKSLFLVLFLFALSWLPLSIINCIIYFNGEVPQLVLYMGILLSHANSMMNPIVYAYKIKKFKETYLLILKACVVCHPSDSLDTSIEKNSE
Outline: (§2)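 Membranes from HEK-293 cells stably expressing human A3 receptor (clone HS-21a), or from CHO cells stably expressing rat A3 receptor (rat: n = 3-5), in 50 mM Tris, 10 mM Mg2+, 1 mM EDTA, pH 8.0. Membranes at 0.3 mg protein/mL with [125I]AB-MECA at 0.3 nM final. Nonspecific binding defined with R-PIA. Competitors were dissolved in DMSO (≤2% final) and tested at ≥5 concentrations spanning 3 log units. Bound ligand was separated by GF/B filtration with three buffer rinses; Ki was derived.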

[2] = target: Adenosine receptor A2a (Rattus norvegicus) (UniProt P30543); assay: (§3) Displacement of specific [3H]-CGS- 21680 binding to Adenosine A2A receptor in rat striatal membranes; format: cell membranes; set-up: concentration or dose not given beside the values; conditions: Membrane, concentration not given here
Outline: (§4)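 Rat striatal membranes labelled with [3H]CGS 21680 for A2A binding. Adenosine deaminase (3 units/mL) was present during membrane preparation, during a 30 min preincubation at 30 °C, and during radioligand incubation. Competitors were dissolved in DMSO and diluted in buffer (DMSO ≤2%).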

[3] = organism: Rattus norvegicus; assay: Ratio of binding affinities for rat A1 receptor against human A3 receptor, [Ki(rA1) / Ki (hA3)].
Outline: (§5)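 Ratio of Ki values from binding assays. For A3, [125I]AB-MECA (final 0.3 nM) bound membranes of HEK-293 cells expressing human A3 (clone HS-21a) or CHO cells expressing rat A3, in Tris/Mg2+/EDTA buffer at pH 8.0. For rat A1, [3H]R-PIA bound cerebral cortex membranes, with adenosine deaminase (3 units/mL) present, including a 30 min preincubation at 30 °C.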

[4] = target: T2, Adenosine receptor A3 (Homo sapiens) (UniProt P0DMS8); assay: as §1; format: cell-based; conditions: HEK293
T2 sequence (whole entry): T1 sequence (P0DMS8 whole entry)

[5] = target: T3, Adenosine receptor A1 (Rattus norvegicus) (UniProt P25099); assay: (§6) Displacement of specific [3H]-CGS- 21680R-PIA binding to Adenosine A1 receptor in rat brain membranes.; format: cell membranes; conditions: concentration not given here
T3 sequence (whole entry): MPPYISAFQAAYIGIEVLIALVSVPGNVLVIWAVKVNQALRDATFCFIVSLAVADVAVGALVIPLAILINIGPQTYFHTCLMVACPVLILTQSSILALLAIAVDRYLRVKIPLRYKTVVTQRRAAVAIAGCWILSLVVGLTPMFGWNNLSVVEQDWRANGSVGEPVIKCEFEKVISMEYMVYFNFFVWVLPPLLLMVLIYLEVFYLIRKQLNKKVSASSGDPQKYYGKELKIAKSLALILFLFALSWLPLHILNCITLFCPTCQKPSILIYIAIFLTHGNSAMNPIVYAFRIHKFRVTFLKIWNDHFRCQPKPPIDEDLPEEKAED
Outline: (§7)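 A1 binding used [3H]R-PIA on rat cerebral cortex membranes. Adenosine deaminase (3 units/mL) was included in membrane preparation, in a 30 min preincubation at 30 °C, and throughout radioligand incubation. Competitors were DMSO stocks diluted in buffer, with DMSO never above 2%.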

[6] = target: T2, Adenosine receptor A3 (Homo sapiens); assay: as §1; format: cell-based; conditions: HEK293; concentration not given here; outline: as §2
[7] = target: Adenosine receptor A2a (Rattus norvegicus, UniProt P30543); assay: Inhibition of [3H]-CGS- 21680 binding to Adenosine A2A receptor in rat striatal membranes.; format: cell membranes, Membrane
[8] = target: T4, Adenosine receptor A1 (Rattus norvegicus, UniProt P25099); assay: as §6; format: cell membranes; conditions: in the assay text read “[3H]R-PIA” for “[3H]-CGS- 21680R-PIA”; outline: as §7
T4 sequence (P25099 whole entry): T3 sequence (whole entry)

[9] = target: T5, Adenosine receptor A3 (Rattus norvegicus, UniProt P28647); assay: Displacement of specific [125I]AB-MECA binding at rat Adenosine A3 receptor stably expressed in CHO cells; format: cell-based
T5 sequence (P28647 whole entry): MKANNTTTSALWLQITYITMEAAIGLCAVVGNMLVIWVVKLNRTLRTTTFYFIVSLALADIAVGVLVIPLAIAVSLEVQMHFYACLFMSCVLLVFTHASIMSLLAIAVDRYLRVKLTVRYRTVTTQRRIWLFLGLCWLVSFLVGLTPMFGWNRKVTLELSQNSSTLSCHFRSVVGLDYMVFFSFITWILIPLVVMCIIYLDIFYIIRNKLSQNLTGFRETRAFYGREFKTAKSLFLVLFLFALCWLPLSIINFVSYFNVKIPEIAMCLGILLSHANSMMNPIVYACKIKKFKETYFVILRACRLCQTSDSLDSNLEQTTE

[10] = organism: Rattus norvegicus; assay: Ratio of the binding affinities against rat A3 receptor / human A3 receptor, Ki(rA1) / Ki (hA3).; outline: as §5
[11] = organism: Rattus norvegicus; assay: Ratio of the binding affinities against rat A3 receptor / rat A3 receptor, Ki(rA1) / Ki (rA3).; outline: as §5
[12] = target: Adenosine receptor A2a (Rattus norvegicus) (UniProt P30543); assay: as §3; format: cell membranes; conditions: Membrane; outline: as §4

Sequence of Adenosine receptor A2a (Rattus norvegicus) (P30543 whole entry): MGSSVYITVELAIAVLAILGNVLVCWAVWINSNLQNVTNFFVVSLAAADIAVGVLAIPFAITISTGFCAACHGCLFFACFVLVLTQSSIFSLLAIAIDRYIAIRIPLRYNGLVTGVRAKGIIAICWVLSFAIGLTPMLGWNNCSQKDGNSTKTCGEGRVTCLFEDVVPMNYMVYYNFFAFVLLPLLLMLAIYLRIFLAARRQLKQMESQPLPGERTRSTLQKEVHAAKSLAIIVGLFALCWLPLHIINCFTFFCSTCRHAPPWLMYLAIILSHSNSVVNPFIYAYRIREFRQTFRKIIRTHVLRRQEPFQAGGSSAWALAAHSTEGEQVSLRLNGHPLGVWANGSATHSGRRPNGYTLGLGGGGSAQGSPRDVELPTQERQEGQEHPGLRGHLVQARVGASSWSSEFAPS
Sequence of Adenosine receptor A2a (P30543 whole entry): as above

Structure (SMILES)	Ki [1]	Ratio [3]	pKi [4]	Ki [8]	other results
CCOC(=O)c1c(C)nc(-c2ccccc2)c(C(=O)OCC)c1C(OC)OC			6.11		
CCNC(=O)c1c(C)nc(-c2ccccc2)c(C(=O)OCC)c1CC					inhibition [5]: < 10%; inhibition [6]: < 10%; inhibition [2]: < 10%
CCCOC(=O)c1c(C)nc(-c2ccccc2)c(C(=O)OCC)c1C			6.67		
CCOC(=O)c1c(-c2cccc(Cl)c2)nc(CC)c(C(=O)SCC)c1CC			7.87		
CCCOC(=O)c1c(-c2ccccc2)nc(CC)c2c1CCOC2=O				11.2 µM	inhibition [6]: < 10%; inhibition [2]: 20%
CCOC(=O)c1c(-c2ccccc2)nc(CC)c2c1CCCNC2=O	1.99 µM		5.7	5.79 µM	Displacement [12]: < 10%
CCOC(=O)c1c(C)nc(-c2ccccc2)c(C(=O)OCc2ccccc2)c1C#Cc1ccccc1			5.56		
CCOC(=O)c1c(C)nc(-c2ccccc2)c(C(=O)OCC)c1C			5.35		
CCOC(=O)c1c(-c2ccccc2)nc(C2CCC2)c(C(=O)SCC)c1CC			6.84		
CCCOC(=O)c1c(-c2ccccc2)nc(CC)c2c1CCSC2=O	0.248 µM		7.6	16.5 µM	Ki [7]: 67.1 µM; Ki [9]: 2.58 µM
CCOC(=O)c1c(C)nc(C2CCCC2)c(C(=O)OCc2ccccc2)c1C#Cc1ccccc1			5.41		

Continued, in another order:

Ki [1]	Ratio [3]	pKi [4]	Ki [8]	Structure (SMILES)	other results
2.64 µM	2.2			CCCOC(=O)c1c(-c2ccccc2)nc(CC)c(C(=O)SCC2COC(C)(C)O2)c1CCC (configuration not stated)	inhibition [2]: < 10%
		7.8		CCCSC(=O)c1c(CC)nc(-c2ccccc2)c(C(=O)OCC)c1CC	
0.262 µM	35	6.58	9.04 µM	CCCOC(=O)c1c(-c2ccccc2)nc(CC)c(C(=O)SCC)c1CCO	Ki [7]: 0.0103 µM
0.00967 µM	630	8.01	6.05 µM	CCCc1c(C(=O)SCC)c(CC)nc(-c2ccccc2)c1C(=O)OCCCF	Ki [7]: 9.67 µM; Ki [9]: 0.512 µM; Ratio [10]: 53; Ratio [11]: 12
	2700	8.37	11.5 µM	CCSC(=O)c1c(CC)nc(-c2ccccc2)c(C(=O)OCCF)c1CC	Ki [7]: 7.33 µM; Ki [9]: 0.6 µM; Ratio [10]: 140; Ratio [11]: 19
		7.77		CCOC(=O)c1c(-c2ccccc2)nc(CCOC)c(C(=O)SCC)c1CC	
0.0599 µM	140	7.22	8.09 µM	CCCOC(=O)c1c(-c2ccccc2)nc(CC)c(C(=O)SCC)c1CCCF	Ki [7]: 27.4 µM; Ki [9]: 0.9 µM; Ratio [10]: 15; Ratio [11]: 9
	> 50	5.59		CCCOC(=O)c1c(CCC)c(C(=O)SCC)c(CC)[n+](C)c1-c1ccccc1	Ki [9]: 4.26 µM; inhibition [5]: < 10%; inhibition [2]: < 10%; Ratio [10]: 2.1; Ratio [11]: > 23
0.0181 µM	460	7.74	8.29 µM	CCCOC(=O)c1c(-c2ccccc2)nc(CC)c(C(=O)SCC(F)(F)F)c1CCC	Ki [7]: 6.14 µM; Ki [9]: 0.495 µM; Ratio [10]: 27; Ratio [11]: 17
0.0311 µM	1300	7.51	41 µM	CCCOC(=O)c1c(-c2ccc(F)cc2)nc(CC)c(C(=O)SCC)c1CCC	inhibition [2]: 50%
		7.48		CCCc1nc(-c2ccccc2)c(C(=O)OCC)c(CC)c1C(=O)SCC	
		8.1		CCCOC(=O)c1c(-c2cccc(Cl)c2)nc(CC)c(C(=O)SCCC)c1CC	
